Laboratory results published in ChEMBL document CHEMBL1149757, “Synthesis and antimalarial activity of new analogues of amodiaquine” (Eur J Med Chem, 2008).
Calls of active or inactive are those of the source. No cut-off for these calls is given here.

Key:
Plasmodium falciparum [1] = assay: Antimalarial activity against chloroquine-resistant Plasmodium falciparum FcB1R after 24 hrs by semiautomated micro dilution assay; format: functional, organism-based
Procedure, shortened: (§1)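 Asynchronous P. falciparum cultures on human erythrocytes (0.5% parasitaemia, 1% final haematocrit) were exposed to serially diluted drug for 24 h at 37 °C. [³H]hypoxanthine was then added for a further 24 h. Cells were freeze-thawed, harvested onto glass-fibre filters and scintillation-counted against a drug-free control on the same plate. IC50 was read from concentration-response curves (mean ± SD, independent experiments). DMSO was ≤0.1%.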

Plasmodium falciparum [2] = assay: Antimalarial activity against chloroquine-resistant Plasmodium falciparum K1 after 24 hrs by semiautomated micro dilution assay; format: functional, organism-based; details: K1, 24 h; procedure, shortened: as §1
[3] = Cytotoxicity against human […] cells after 7 days by MTT assay; format: cell-based
Procedure, shortened: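 MRC-5 human embryonic lung cells seeded at 5000 per well. After 24 h, cells were washed and given two-fold drug dilutions (32 to 1.6) in RPMI + 5% FCS, with final DMSO below 0.5%. Incubated 7 days at 37 °C in 5% CO₂. MTT read-out as % reduction of 540 nm absorbance versus untreated cultures. CC50 from two experiments.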

[4] = Selectivity index, ratio of CC50 for human MRC5 cells to IC50 for Plasmodium falciparum K1; format: functional
Procedure, shortened: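 Ratio of MRC-5 CC50 to P. falciparum K1 IC50. CC50: 7-day MTT assay at 540 nm, from two experiments. IC50: asynchronous cultures (0.5% parasitaemia, 1% haematocrit) exposed to drug for 24 h at 37 °C, then [³H]hypoxanthine added for a further 24 h. Incorporation compared with drug-free controls; mean of independent experiments.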

Plasmodium falciparum [5] = assay: Antimalarial activity against chloroquine-sensitive Plasmodium falciparum Thai after 24 hrs by semiautomated micro dilution assay
Plasmodium berghei [6] = assay: Antimalarial activity as increased MST in Plasmodium berghei ANKA 65 infected Swiss CD1 at 10 mg/kg initial oral followed by intraperitoneal dose after 4 days; format: functional, organism-based; parameters: dose 10 mg/kg
Plasmodium berghei [7] = assay: Antimalarial activity in Plasmodium berghei ANKA 65 infected Swiss CD1 mice (Mus musculus) as reduced parasitaemia at 10 mg/kg initial oral dose and further intraperitoneal dose after 4 days; format: functional; parameters: scale not given: the % may be the effect or the level left
[8] = Inhibition of haem polymerization after 24 hrs; format: functional
Procedure, shortened: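 Lipid-induced β-hematin formation: hemin in 25 mM NaOH mixed with a 1-monooleoylglycerol suspension in 90 mM sodium acetate, pH 5. Drug added from DMSO stock; controls received equal DMSO. Incubated 24 h at 37 °C, in duplicate. Samples centrifuged at 4 °C, and the pellet washed repeatedly with 10 mM sodium phosphate pH 7.4 containing 2.5% SDS.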

Plasmodium berghei [9] = assay: Antimalarial activity as increased MST in Plasmodium berghei ANKA 65 infected Swiss CD1 mice (Mus musculus) at 40 mg/kg initial oral followed by intraperitoneal dose after 4 days; format: functional, organism-based; parameters: dose 40 mg/kg
Procedure, shortened: (§2)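 P. berghei ANKA 65 in 4-week-old female Swiss CD-1 mice (20–25 g), infected ip with about 10⁷ parasitized erythrocytes from a donor. Treatment at 40 mg/kg in 100% DMSO: first dose oral at infection, then ip on the following four days. Three mice per group, with three DMSO-dosed infected controls. Parasite reduction read on day 4; survival compared with untreated controls.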

Plasmodium berghei [10] = assay: Antimalarial activity as reduced parasitaemia in Plasmodium berghei ANKA 65 infected Swiss CD1 mice (Mus musculus) at 40 mg/kg initial oral followed by intraperitoneal dose after 4 days; format: functional; parameters: scale not given: the % may be the effect or the level left; procedure, shortened: as §2
Plasmodium berghei [11] = assay: Antimalarial activity as increased MST in Plasmodium berghei ANKA 65 infected Swiss CD1 mice (Mus musculus) at 20 mg/kg initial oral followed by intraperitoneal dose after 4 days; format: functional
Plasmodium berghei [12] = assay: Antimalarial activity as reduced parasitaemia in Plasmodium berghei ANKA 65 infected Swiss CD1 mice (Mus musculus) at 20 mg/kg initial oral followed by intraperitoneal dose after 4 days; format: functional; parameters: scale not given: the % may be the effect or the level left

IC50 [8] [µM]	Structure (SMILES)	IC50 (Plasmodium falciparum [1]) [µM]	IC50 (Plasmodium falciparum [2]) [µM]	CC50 at 168 h [3] [µM]	Ratio CC50/IC50 [4]	IC50 (Plasmodium falciparum [5]) [µM]	Activity (Plasmodium berghei [6])	Activity (Plasmodium berghei [7]) [%]	Activity (Plasmodium berghei [9])	Activity (Plasmodium berghei [10]) [%]	Activity (Plasmodium berghei [11]) [%]	Activity (Plasmodium berghei [12]) [%]
–	CCN(CC)Cc1cccc(Nc2ccnc3cc(Cl)ccc23)c1	0.0158	0.0171	12.5	731	0.0132	–	–	–	–	–	–
70	CCN(CC)CCCC(C)Nc1ccnc2cc(Cl)ccc12 (stereo not drawn) [CHLOROQUINE]	–	–	> 32	–	–	Active	100	–	–	–	–
–	CCN(CC)Cc1ccc(Nc2ccnc3cc(Cl)ccc23)cc1O [ISOQUINE]	0.0054	0.0073	8	1096	0.0043	–	–	–	–	–	–
48	CCN(CC)Cc1cc(Nc2ccnc3cc(Cl)ccc23)ccc1O.Cl	–	–	12	1276	–	Active	100	–	–	–	–
–	CCN(CC)Cc1cc(O)cc(Nc2ccnc3cc(Cl)ccc23)c1	0.0352	0.0428	> 25	>584	0.0253	–	–	–	–	–	–
–	CCN(CC)Cc1cccc(Nc2ccnc3cc(Cl)ccc23)c1O	0.0952	0.262	> 25	>95	0.104	–	–	–	–	–	–
–	CCN(CC)Cc1ccc(O)c(Nc2ccnc3cc(Cl)ccc23)c1	–	0.0326	19	583	0.0152	–	–	–	–	–	–
–	CCN(CC)Cc1cc(NCCN2CCCCC2)cc(Nc2ccnc3cc(Cl)ccc23)c1	0.0191	0.0265	4	152	0.0156	–	–	–	–	–	–

Structure (SMILES)	IC50 [8] [µM]	IC50 (Plasmodium falciparum [1]) [µM]	IC50 (Plasmodium falciparum [2]) [µM]	CC50 at 168 h [3] [µM]	Ratio CC50/IC50 [4]	IC50 (Plasmodium falciparum [5]) [µM]	Activity (Plasmodium berghei [6])	Activity (Plasmodium berghei [7]) [%]	Activity (Plasmodium berghei [9])	Activity (Plasmodium berghei [10]) [%]	Activity (Plasmodium berghei [11]) [%]	Activity (Plasmodium berghei [12]) [%]
CCN(CC)Cc1cc(N)cc(Nc2ccnc3cc(Cl)ccc23)c1	153	0.0181	0.0323	> 25	774	0.0163	–	–	Active	100	63	96
